A short description of data set [1]: Oral bioavailability in CD-1 mouse at 2.5 to 5 mg/kg measured upto 24 hrs by HPLC-LCMS analysis. It is filed as ADME, organism-based. Particulars: in vivo, dose 2.5-5 mg/kg. The method in brief:
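Female CD1 mice (20–30 g) dosed IV at 1 mg/kg as a solution. Oral dosing at 2.5 or 5 mg/kg as a suspension in 0.5% methyl cellulose. […] Non-compartmental analysis.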

Data set [2] can be described thus: Apparent permeability across apical to basolateral side in human Caco-2 cells.
Data set [3] deals with Cytochrome P450 3A4 (Homo sapiens, UniProt P08684). In words: Induction of CYP3A4 in human hepatocytes at 3 uM relative to rifampicin. It is filed as ADME, cell-based, Hepatocyte. The gist of the method:
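Single-donor human hepatocytes exposed at 3 μM. CYP3A4 induction expressed as % of the 10 μM rifampicin positive control.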

Data set [4] deals with OVCAR-3. The data set is described as follows: Antitumor activity against human OVCAR-3 cells xenografted in SCID/Beige mouse assessed as time over EC90 concentration at 15 ppm incorporated with chow diet. It counts as functional. The gist of the method:
(§1)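 OVCAR3-bearing SCID-beige mice were fed drug-formulated chow. Whole blood was sampled at 6:30am and 4:30pm on days 2, 5 and 22 and quantified by LC-MS/MS. Blood levels were converted to free plasma levels using blood/plasma ratio 1.2 and CD-1 plasma fu 0.185. […] Time over EC90 was referenced to the tumour pCDK1(Thr14) EC90.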
For orientation: In xenograft studies the graft and the host belong to different species.

Data set [5] is described as follows: Stability in SCID/Beige mouse plasma assessed as unbound compound at 50 to 300 ppm simulated dose incorporated with chow diet measured on 22 day. It is filed as ADME. Particulars: in vivo, po, dose 50-300 ppm. The method in brief:
as §1

The nature of data set [6]: Toxicity in SCID/Beige mouse xenografted with OVCAR-3 cells assessed as reduction in food consumption at 15 to 300 ppm incorporated with chow diet measured upto 21 days. It is filed as cell-based. The note with it: in vivo, po, 504 h, dose 15-300 ppm, time < 21 day. The method in brief: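 The drug was dissolved in acetone and mixed into rodent meal at 300 ppm, then diluted with untreated feed to lower levels. Xenografted SCID-beige mice were acclimatised to blank chow, then fed 15, 50 or 300 ppm chow for 21 days. The two-day mean chow consumption was compared with mice on blank chow.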

A short description of data set [7]: Oral bioavailability in Cynomolgous monkey at 1 mg/kg measured upto 24 hrs by reversed phase LCMS analysis. The note with it: cynomolgus monkey, in vivo. It is filed as ADME, organism-based, Macaca fascicularis.
The conditions of data set [8]: Sprague-Dawley, rat, in vivo, po, 5 mg/kg, 24 h.
The test system of data set [9] is OVCAR-3. In words: Antitumor activity against human OVCAR-3 cells xenografted in SCID/Beige mouse assessed as reduction in tumor growth measured upto 20 days by digital caliper method. It is filed as functional, cell-based. The note with it: dose 15-300 ppm, time <= 21.0 day, DDE = dose-dependent effect, in the assay text read “upto 21 days” for “upto 20 days”. The method in brief:
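Female SCID-beige mice (5–7 weeks) were implanted in the right flank with 5×10^6 OVCAR3 cells in 1:1 matrigel:media. At 100–150 mm3 they were randomised (n=8/group) and acclimatised to blank chow for 3–5 days. They then received drug-formulated chow at 15, 50 or 300 ppm for 21 days. Tumours were measured by caliper, with volume = 0.52×L×W2. TGI was calculated from group means at day 0 and the last day versus vehicle.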

Data set [10] can be described thus: Toxicity in SCID/Beige mouse xenografted with OVCAR-3 cells assessed as change in body weight at 300 ppm measured upto 21 days. It is filed as cell-based. The note with it: in vivo, 504 h, time < 21 day. The gist of the method: (§2)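 OVCAR3 flank xenografts in female SCID-beige mice (n=8) given drug-formulated chow for 21 days after blank-chow acclimatization. Individual body weight change relative to day 0 = (BWlast−BWday0)/BWday0 ×100. Food consumption was also monitored as two-day mean chow intake.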

Data set [11] is described as follows: Unbound Cmax in SCID/Beige mouse xenografted with OVCAR-3 cells at 50 ppm incorporated with chow diet. The note with it: po. It is filed as ADME. The method in brief: as §1
Data set [12] deals with Cytochrome P450 2D6 (Homo sapiens, UniProt P10635). The data set is described as follows: Inhibition of CYP2D6 (unknown origin).
Data set [13] has as its target Voltage-gated inwardly rectifying potassium channel KCNH2 (Homo sapiens, UniProt Q12809). The data set is described as follows: Inhibition of human ERG by patch-clamp assay. It is filed as toxicity. (Patch clamp records ionic current or voltage across a cell membrane.)
Data set [14] deals with Cytochrome P450 2C9 (Homo sapiens, UniProt P11712). The data set is described as follows: Inhibition of CYP2C9 (unknown origin).
Data set [15] in a line: Toxicity in SCID/Beige mouse xenografted with OVCAR-3 cells assessed as tolerated dose at 300 ppm measured upto 21 days. The note with it: in vivo, 504 h, time < 21 day. It counts as cell-based. The gist of the method:
as §2

Data set [16] is described as follows: In vivo inhibition of PKMYT1 in SCID/Beige mouse xenografted with human OVCAR-3 cells assessed as inhibition of CDK1 phosphorylation measured upto 10 hrs post oral dose by ELISA method. It counts as functional. The gist of the method:
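OVCAR3 tumours were collected 2, 6 and 10 h after oral BID dosing (n=4/group/time point). They were homogenised in Tris lysis buffer with protease and phosphatase inhibitors. pCDK1(Thr14) was measured by sandwich ELISA with an anti-CDK1 capture antibody, an anti-CDK1-pT14 detector and an anti-rabbit HRP secondary, read at 450 nm. Signal was expressed relative to vehicle, and the free-plasma EC50 was derived by non-linear dose-response fitting.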

Data set [17] can be described thus: Metabolic stability in human hepatocytes assessed as intrinsic clearance measured per 10^6 cells.

Structures are written as SMILES. pEC50, pIC50: −log10 of the molar value. Bounds are passed on as bounds.

Voltage-gated inwardly rectifying potassium channel KCNH2, sequence (Q12809 whole entry): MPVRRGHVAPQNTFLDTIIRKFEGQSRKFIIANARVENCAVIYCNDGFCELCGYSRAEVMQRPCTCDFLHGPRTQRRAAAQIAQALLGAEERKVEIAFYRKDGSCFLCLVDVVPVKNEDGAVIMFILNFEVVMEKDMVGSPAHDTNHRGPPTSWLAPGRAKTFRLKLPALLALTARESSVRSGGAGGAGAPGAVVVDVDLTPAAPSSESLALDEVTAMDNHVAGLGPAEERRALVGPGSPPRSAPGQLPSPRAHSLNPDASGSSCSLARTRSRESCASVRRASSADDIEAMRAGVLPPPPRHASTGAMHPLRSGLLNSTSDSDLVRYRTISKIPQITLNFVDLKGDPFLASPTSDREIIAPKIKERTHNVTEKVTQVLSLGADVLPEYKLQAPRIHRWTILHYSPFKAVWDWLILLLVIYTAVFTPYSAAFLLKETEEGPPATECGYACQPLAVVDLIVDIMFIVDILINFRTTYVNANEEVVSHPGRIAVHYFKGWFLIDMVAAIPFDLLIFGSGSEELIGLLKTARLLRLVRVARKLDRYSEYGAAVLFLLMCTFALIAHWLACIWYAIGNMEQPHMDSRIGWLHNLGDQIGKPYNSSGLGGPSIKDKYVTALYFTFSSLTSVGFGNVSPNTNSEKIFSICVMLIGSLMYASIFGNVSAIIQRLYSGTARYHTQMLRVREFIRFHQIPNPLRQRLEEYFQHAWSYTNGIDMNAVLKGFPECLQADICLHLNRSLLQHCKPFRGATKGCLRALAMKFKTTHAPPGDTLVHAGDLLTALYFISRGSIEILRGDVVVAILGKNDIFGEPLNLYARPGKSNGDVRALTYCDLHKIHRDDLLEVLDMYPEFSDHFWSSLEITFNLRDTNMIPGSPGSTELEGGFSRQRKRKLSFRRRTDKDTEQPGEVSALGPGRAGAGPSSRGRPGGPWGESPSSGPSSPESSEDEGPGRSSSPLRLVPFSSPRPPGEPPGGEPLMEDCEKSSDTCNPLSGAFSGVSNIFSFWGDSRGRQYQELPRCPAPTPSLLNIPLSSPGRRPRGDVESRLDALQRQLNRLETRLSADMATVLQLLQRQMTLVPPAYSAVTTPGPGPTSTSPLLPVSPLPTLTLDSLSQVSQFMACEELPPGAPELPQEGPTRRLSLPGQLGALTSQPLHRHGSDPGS
Cytochrome P450 2C9, sequence (P11712 whole entry): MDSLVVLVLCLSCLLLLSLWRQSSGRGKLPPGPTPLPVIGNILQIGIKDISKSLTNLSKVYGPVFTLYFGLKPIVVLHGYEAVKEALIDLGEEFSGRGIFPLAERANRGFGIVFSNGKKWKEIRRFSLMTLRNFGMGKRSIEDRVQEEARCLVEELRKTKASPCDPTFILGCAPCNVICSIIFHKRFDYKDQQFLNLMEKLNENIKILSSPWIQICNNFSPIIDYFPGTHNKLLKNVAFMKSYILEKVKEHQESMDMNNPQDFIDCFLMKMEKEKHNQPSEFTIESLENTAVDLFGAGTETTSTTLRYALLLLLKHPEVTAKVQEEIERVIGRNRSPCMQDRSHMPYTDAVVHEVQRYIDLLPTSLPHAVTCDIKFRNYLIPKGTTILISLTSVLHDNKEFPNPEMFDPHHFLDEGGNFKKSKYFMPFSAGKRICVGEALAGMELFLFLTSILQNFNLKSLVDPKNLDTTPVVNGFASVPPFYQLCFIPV
Cytochrome P450 2D6, sequence (P10635 whole entry): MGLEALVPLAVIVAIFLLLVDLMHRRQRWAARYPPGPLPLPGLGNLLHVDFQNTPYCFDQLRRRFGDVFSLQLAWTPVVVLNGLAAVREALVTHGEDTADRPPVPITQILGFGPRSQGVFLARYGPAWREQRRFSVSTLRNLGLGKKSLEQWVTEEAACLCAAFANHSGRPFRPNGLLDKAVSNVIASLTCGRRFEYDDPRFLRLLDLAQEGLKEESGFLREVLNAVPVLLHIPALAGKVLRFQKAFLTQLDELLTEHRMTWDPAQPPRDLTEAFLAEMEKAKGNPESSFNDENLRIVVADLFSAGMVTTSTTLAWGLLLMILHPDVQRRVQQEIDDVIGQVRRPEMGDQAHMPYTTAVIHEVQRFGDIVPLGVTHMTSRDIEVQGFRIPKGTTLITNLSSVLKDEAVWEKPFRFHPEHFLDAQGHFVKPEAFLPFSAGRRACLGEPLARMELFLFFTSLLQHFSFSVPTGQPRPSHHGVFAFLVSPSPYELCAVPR
Cytochrome P450 3A4, sequence (P08684 whole entry): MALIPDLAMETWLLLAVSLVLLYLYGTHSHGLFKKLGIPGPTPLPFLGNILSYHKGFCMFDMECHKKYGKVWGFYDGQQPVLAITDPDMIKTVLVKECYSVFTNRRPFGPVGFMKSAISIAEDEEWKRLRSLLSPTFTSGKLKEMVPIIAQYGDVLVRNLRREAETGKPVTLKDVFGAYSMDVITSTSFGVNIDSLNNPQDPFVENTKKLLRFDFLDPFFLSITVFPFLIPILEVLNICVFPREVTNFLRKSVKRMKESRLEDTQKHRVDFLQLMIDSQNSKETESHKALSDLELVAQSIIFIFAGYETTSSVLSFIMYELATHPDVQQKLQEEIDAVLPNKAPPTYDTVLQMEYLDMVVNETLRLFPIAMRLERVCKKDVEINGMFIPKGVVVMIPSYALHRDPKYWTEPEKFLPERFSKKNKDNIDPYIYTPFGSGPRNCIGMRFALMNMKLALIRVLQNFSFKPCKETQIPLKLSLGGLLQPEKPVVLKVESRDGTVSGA

With `Cc1cc2c(C(N)=O)c(N)n(-c3c(C)ccc(O)c3C)c2nc1C` [LUNRESERTIB], the figures for the F in data set [1], in data set [7] and in data set [8] were 37%, 29% and 48%, respectively. Moreover, in data set [2], the Papp is on record as 15.2 10^-6 cm/s. For the same compound, the Activity in [3] was 12.5%; in data set [6] it was “Non-Toxic”; in data set [9] it was “Dde”; in [10], “Non-Toxic”; in data set [15], “Non-Toxic”. The Time in data set [4] is 0 h. For the same compound, in data set [5], the Stability result was “Stable”. The same compound yielded a fCmax in data set [11] of 15.5 nM. Moreover, the pIC50 in data set [12] is less than 4.52; in data set [13] it was less than 4.00; in [14] it was less than 4.52. For the same compound, the pEC50 in data set [16] (Homo sapiens, OVCAR-3, 10 h) is 9.70. Besides, in [16] (route po, time <= 10 hrs), the EC90 worked out at 0.011 µM. In [17], the CLH came out at 3.2 µL/min.

A word on the pIC50: it is the IC50 on a negative log10 scale, so that one unit is a factor of ten. The term pEC50 denotes −log10 of the EC50, conventionally taken in molar units. As usually defined, the EC90 is the concentration at which the effect reaches the 90% level.

The record behind these values is ChEMBL document CHEMBL5137074 (J Med Chem, 2022).
